According to PubChem BioAssay AID602169 (The Scripps Research Institute Molecular Screening Center, 2012):
Active and inactive are the calls of the source.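 Rule for the calls: active = luciferase reporter signal inhibited by 20% or more; inactive = inhibition below 20%.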

Test system: BG1Luc4E2 ER-luciferase reporter inhibition, 24 h
Assay: inhibitors of ER-driven luciferase reporter, late-stage follow-up, counter-screen for AHR activator project, BG1Luc4E2 ovarian carcinoma cells, luminescence (AID 602169)
Details: at 10 µM; hits give high values
In short: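 Material: BG1Luc4E2 human ovarian carcinoma cells with stable ERE-driven firefly luciferase; medium: phenol red-free DMEM with charcoal-stripped FBS; probe or stimulus: estradiol 17β stimulus; dosing: 10 µM, single concentration; incubation: 5-day estrogen depletion, then 24 h compound exposure at 37 °C; signal: luciferase luminescence after lysis; replication: triplicates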

O=C(Nc1cccc(Cl)c1)c1cccnn1
inhibition: 2% (inactive)

CCOc1ccc(NC(=O)c2cc3ccccc3cc2OC)cc1
inhibition: 5.3% (inactive)

Cc1ccc(-c2cc(-c3cccs3)[nH]n2)c(O)c1
inhibition: 20%

CCOC(=O)Cc1cc(-c2ccc(O)cc2)nc2ccc3ccccc3c12
inhibition: 28%

COc1ccccc1NC(=O)c1ccc2c(c1)nnn2C
inhibition: 0% (inactive)

Cc1nnc(N2C(=O)c3cccc4c([N+](=O)[O-])ccc(c34)C2=O)s1
inhibition: 0% (inactive)

Cn1c(N)c(C(=O)Nc2ccccc2F)sc1=S
inhibition: 5% (inactive)

Cc1c(-c2ccn[nH]2)cc(NC(=O)c2ccc(Cl)cc2)c(=O)n1N
inhibition: 1% (inactive)

Cc1nc(N)nc(Nc2ccc(Cl)cc2)c1Br
inhibition: 7% (inactive)

CCCC(=O)Nc1nn(C)c2nc3cc(C)ccc3cc12
inhibition: 0% (inactive)

COC(=O)c1ccccc1NC(=O)Cn1ccnc1
inhibition: 3% (inactive)

COc1ccc(Cl)cc1C(=O)Nc1ccc(N(C)C(C)=O)cc1
inhibition: 2% (inactive)

CN(C)c1nc(N)nc(-c2nc3ccccc3s2)n1
inhibition: 44%

COc1ccccc1NC(=O)c1ccc(C(=O)Nc2ccccc2OC)nc1
inhibition: 0% (inactive)

O=C(CN1CCOCC1)Nc1nc2ccc([N+](=O)[O-])cc2s1
inhibition: 11% (inactive)

COc1ccc(C(=O)Nc2cc(OC)c(NC(=O)c3ccco3)cc2OC)cc1
inhibition: 0% (inactive)

CCOc1ccc(-c2cc(C)n3nc(C(N)=O)cc3n2)cc1
inhibition: 0% (inactive)

CN1CCN(CCCNC(=O)c2cc3c(-c4ccc(Cl)cc4)nn(C)c3s2)CC1
inhibition: 0% (inactive)

COc1ccccc1NC(=O)Nc1cccnc1
inhibition: 3% (inactive)

CCOc1ccccc1NC(=O)c1ccc2nccnc2c1
inhibition: 8% (inactive)

Cc1ccccc1-c1nc(-c2cccnc2)no1
inhibition: 22%

COc1cc2ccccc2cc1C(=O)Nc1ccc(C)cc1
inhibition: 40%

Cc1ccc(Nc2ncccc2C(N)=O)cc1
inhibition: 24%

COc1ccc(NC(=O)c2cccc3c(Br)cccc23)cc1
inhibition: 31%

O=C(Nc1ccon1)c1cnc2sccn2c1=O
inhibition: 34%

Cn1c(C(=O)N2CCC(C(N)=O)CC2)cc2cc(Cl)ccc21
inhibition: 4% (inactive)

Cc1csc(SCC(=O)Nc2ccc(Cl)cn2)n1
inhibition: 0% (inactive)

COc1ccccc1C(=O)Nc1ccc(N2CCCCC2)cc1
inhibition: 47%

Cc1cc(Nc2ccc(Br)cc2)n2nc(C)nc2n1
inhibition: 0% (inactive)

COc1cc2c(cc1NC(=O)Nc1ccc(C)cc1)oc1ccccc12
inhibition: 5% (inactive)

O=C1c2ccccc2-c2nc3ccccc3nc21
inhibition: 34%

CCC(=O)Nc1cc(OC)c(NC(=O)c2ccccc2)cc1OC
inhibition: 1% (inactive)

CC(=O)c1ccc(NC(=O)c2cc(Cl)nc3ccccc23)cc1
inhibition: 2% (inactive)
